58 sequences from the array DNA melting data of Ke et al. (doi:10.1101/2024.01.08.574731) can be followed below.

A short description of data set [1]: folding enthalpy; higher = less favourable; fluorescence melt of hairpins on a sequencing array, two-state fit. Conditions: sodium 0.088 M. In outline:
(§1)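 With Cy3 and quencher oligos annealed, library hairpins on a sequenced MiSeq flow cell were imaged for Cy3 fluorescence in 50 mM Na-HEPES pH 8.0, 25 mM NaCl, in 2.5 °C steps up to 60 °C. Melting temperature and folding enthalpy were derived from bootstrapped two-state fits of signals normalised to pre-quench Cy3 and to control constructs. Four replicates were combined by inverse variance, with fitted temperatures raised by 9.35 °C to match UV melts.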

Data set [2] in a line: melting temperature; fluorescence melt of hairpins on a sequencing array, two-state fit, raised by 9.35 °C to match UV melts. Conditions: sodium 0.088 M. An outline of the steps:
as §1

As for GCGACGGCGAAAGCCCGC (((..(((....)))))), the folding enthalpy in data set [1] was -16.6 kcal/mol. The Tm in data set [2] is 58.1 °C.

On to GCGACGGGAAACCGCCAC (.(.(((....))).).), for which the folding enthalpy in data set [1] was -13.4 kcal/mol. In addition, the Tm in data set [2] was found to be 31.9 °C.

As to GCGACGGGAAACCGTCAC (.(((((....))))).), the folding enthalpy in data set [1] was -13 kcal/mol. Besides, the Tm in data set [2] was determined as 48.7 °C.

On to GCGACTCATCGC ((((....)))), for which, in data set [1], the folding enthalpy is -24.5 kcal/mol. Further, the Tm in data set [2] came out at 49 °C.

With GCGACTCGAAAGAGCGC (((.(((....)))))), the folding enthalpy in data set [1] was -32.7 kcal/mol. The Tm in data set [2] came to 60.4 °C.

For the sequence GCGACTGGAAACAACCGC (((..((....))..))), the folding enthalpy in data set [1] was -18.1 kcal/mol. Besides, the Tm in data set [2] turned out to be 29.2 °C.

For the sequence GCGACTTCTCGC ((((....)))), the folding enthalpy in data set [1] was -25.7 kcal/mol. The Tm in data set [2] amounted to 47.8 °C.

As to GCGAGAGATCGC ((((....)))), the folding enthalpy in data set [1] is -17.5 kcal/mol. For the same sequence, the Tm in data set [2] stood at 50.3 °C.

With GCGAGATTTCGC ((((....)))), in data set [1], the folding enthalpy was -20.1 kcal/mol. In addition, the Tm in data set [2] came to 50.1 °C.

For the sequence GCGAGCACTCGC ((((....)))), the folding enthalpy in data set [1] is -26.4 kcal/mol. Also, the Tm in data set [2] is 56.8 °C.

As to GCGAGCCCGAAAGGGCGC (((..(((....)))))), the folding enthalpy in data set [1] was -7.38 kcal/mol. For the same sequence, the Tm in data set [2] is 55.8 °C.

Take GCGAGCCCTCGC ((((....)))): the folding enthalpy in data set [1] was -26 kcal/mol. The Tm in data set [2] came to 55 °C.

As for GCGAGCCTCGC ((((...)))), the folding enthalpy in data set [1] is -21.9 kcal/mol. Besides, in data set [2], the Tm is 49.7 °C.

Regarding GCGAGCGAAAGCTACCGC ((((((....)))..))), the folding enthalpy in data set [1] was -18.8 kcal/mol. The Tm in data set [2] is 48.1 °C.

In the case of GCGAGCGAAAGCTGTCGC ((((((....)))..))), the folding enthalpy in data set [1] is -23.8 kcal/mol. Besides, the Tm in data set [2] worked out at 52.9 °C.

Take GCGAGCGAAAGCTTCGC ((((((....))).))): the folding enthalpy in data set [1] is -28 kcal/mol. The Tm in data set [2] came to 66.1 °C.

Consider GCGAGCGGAAACGCTTGC ((.((((....)))).)), for which the folding enthalpy in data set [1] was -34.4 kcal/mol. The Tm in data set [2] was found to be 61.9 °C.

On to GCGAGCGTCGC ((((...)))), for which, in data set [1], the folding enthalpy is -10.2 kcal/mol. Moreover, the Tm in data set [2] amounted to 60 °C.

Turning to GCGAGCTATCGC ((((....)))), in data set [1], the folding enthalpy is -24.2 kcal/mol. In addition, in data set [2], the Tm is 60.8 °C.

Take GCGAGCTCTCGC ((((....)))): in data set [1], the folding enthalpy is -30.9 kcal/mol. Besides, in data set [2], the Tm came out at 53.1 °C.

Turning to GCGAGCTTCGC ((((...)))), the folding enthalpy in data set [1] was -18.5 kcal/mol. Besides, the Tm in data set [2] worked out at 49 °C.

GCGAGGAGTCGC ((((....)))): in data set [1], the folding enthalpy is -13.4 kcal/mol. Also, the Tm in data set [2] was 52.8 °C.

In the case of GCGAGGCGAAAGCCATGC ((..(((....)))..)), the folding enthalpy in data set [1] was -17.6 kcal/mol. Moreover, the Tm in data set [2] amounted to 58.1 °C.

Turning to GCGAGGCGAAAGCCTGGC ((.((((....)))).)), in data set [1], the folding enthalpy was -24.8 kcal/mol. The Tm in data set [2] turned out to be 66.5 °C.

In the case of GCGAGGCGAAAGCGTTGC ((.(.((....)).).)), in data set [1], the folding enthalpy is -18.6 kcal/mol. For the same sequence, in data set [2], the Tm turned out to be 55.5 °C.

As for GCGAGGCGAAAGCTTAGC ((.(.((....)).).)), the folding enthalpy in data set [1] was -16.7 kcal/mol. Moreover, the Tm in data set [2] turned out to be 56.9 °C.

Consider GCGAGGGCGAAAGCCCGC (((..(((....)))))), for which, in data set [1], the folding enthalpy is -8.66 kcal/mol. Besides, the Tm in data set [2] was determined as 59.5 °C.

For the sequence GCGAGGTATCGC ((((....)))), the folding enthalpy in data set [1] is -21.6 kcal/mol. Also, in data set [2], the Tm came to 55.6 °C.

With GCGAGGTCTCGC ((((....)))), the folding enthalpy in data set [1] is -22 kcal/mol. For the same sequence, the Tm in data set [2] was found to be 54.9 °C.

Regarding GCGAGTACGAAAGTACGC (((..(((....)))))), the folding enthalpy in data set [1] is -12 kcal/mol. Further, the Tm in data set [2] is 53.1 °C.

As to GCGAGTAGTCGC ((((....)))), the folding enthalpy in data set [1] is -19.9 kcal/mol. The Tm in data set [2] was determined as 54.3 °C.

Regarding GCGAGTCATCGC ((((....)))), in data set [1], the folding enthalpy was -24.8 kcal/mol. Moreover, the Tm in data set [2] worked out at 67.8 °C.

Turning to GCGAGTGGAAACGCTCGC (((((.(....).))))), in data set [1], the folding enthalpy was -46 kcal/mol. Besides, the Tm in data set [2] was 64 °C.

In the case of GCGAGTGTTCGC ((((....)))), in data set [1], the folding enthalpy was -14.4 kcal/mol. Also, the Tm in data set [2] was determined as 49 °C.

As for GCGAGTTATCGC ((((....)))), the folding enthalpy in data set [1] is -24 kcal/mol. Besides, the Tm in data set [2] worked out at 57.6 °C.

As to GCGAGTTCTCGC ((((....)))), the folding enthalpy in data set [1] is -25.6 kcal/mol. Besides, the Tm in data set [2] is 56.2 °C.

For GCGATACGAAAGTACCGC (((.(((....))).))), in data set [1], the folding enthalpy was -43.2 kcal/mol. Also, the Tm in data set [2] came out at 54.2 °C.

For GCGATACGAAAGTACGC (((.(((....)))))), the folding enthalpy in data set [1] is -29.6 kcal/mol. Moreover, in data set [2], the Tm was 55.4 °C.

As to GCGATAGAAATATCGC ((((((....)))))), the folding enthalpy in data set [1] is -41.7 kcal/mol. Further, in data set [2], the Tm was 58.3 °C.

As for GCGATAGCGAAAGCTCGC (((..(((....)))))), in data set [1], the folding enthalpy was -18.5 kcal/mol. The Tm in data set [2] worked out at 51.5 °C.

As to GCGATAGGAAACCATCGC (((((.(....).))))), the folding enthalpy in data set [1] was -34.5 kcal/mol. For the same sequence, the Tm in data set [2] came out at 50.1 °C.

With GCGATAGGAAACTACCGC (((.(((....))).))), the folding enthalpy in data set [1] is -28.5 kcal/mol. Also, the Tm in data set [2] came out at 44.7 °C.

As to GCGATAGGAAACTATCGC (((((((....))))))), in data set [1], the folding enthalpy was -57.2 kcal/mol. The Tm in data set [2] came out at 65.9 °C.

Take GCGATCACGAAAGTGCGC (((..(((....)))))): the folding enthalpy in data set [1] is -20.9 kcal/mol. Besides, the Tm in data set [2] is 48.7 °C.

On to GCGATCCCTCGC ((((....)))), for which the folding enthalpy in data set [1] was -24.1 kcal/mol. Moreover, in data set [2], the Tm was found to be 49.8 °C.

On to GCGATCCGAAAGGACGC (((.(((....)))))), for which the folding enthalpy in data set [1] was -37.7 kcal/mol. For the same sequence, in data set [2], the Tm was determined as 61.3 °C.

GCGATCCGTCGC ((((....)))): the folding enthalpy in data set [1] was -24.6 kcal/mol. Besides, the Tm in data set [2] amounted to 51.6 °C.

GCGATCGAAAGATATCGC ((((((....)))..))): the folding enthalpy in data set [1] was -29.2 kcal/mol. Also, the Tm in data set [2] is 47 °C.

Regarding GCGATCGAAAGATTCGC ((((((....))).))), the folding enthalpy in data set [1] is -45.1 kcal/mol. Further, in data set [2], the Tm turned out to be 53.5 °C.

Consider GCGATCGATCGC ((((....)))), for which, in data set [1], the folding enthalpy was -41.2 kcal/mol. Moreover, in data set [2], the Tm is 56.5 °C.

Consider GCGATCGCGAAAGCGCGC (((..(((....)))))), for which, in data set [1], the folding enthalpy was -15.4 kcal/mol. In data set [2], the Tm was determined as 55.2 °C.

For the sequence GCGATCGGAAACAATCGC (((((.(....).))))), the folding enthalpy in data set [1] is -37.6 kcal/mol. The Tm in data set [2] is 48.1 °C.

For the sequence GCGATCGGAAACGGTTGC ((.(.((....)).).)), in data set [1], the folding enthalpy was -29.6 kcal/mol. In addition, the Tm in data set [2] turned out to be 44.9 °C.

Take GCGATCGTTCGC ((((....)))): in data set [1], the folding enthalpy was -29 kcal/mol. In addition, the Tm in data set [2] was 50.4 °C.

On to GCGATCTCTCGC ((((....)))), for which the folding enthalpy in data set [1] was -31.1 kcal/mol. Moreover, the Tm in data set [2] was found to be 47.9 °C.

In the case of GCGATGCGAAAGCACAGC ((..(((....)))..)), in data set [1], the folding enthalpy was -19.2 kcal/mol. Besides, in data set [2], the Tm came to 52 °C.

As for GCGATGCGAAAGCCTTGC ((.(.((....)).).)), in data set [1], the folding enthalpy was -25.4 kcal/mol. The Tm in data set [2] was found to be 36.3 °C.

With GCGATGCGAAAGCGTAGC ((.(.((....)).).)), the folding enthalpy in data set [1] is -24.6 kcal/mol. In addition, the Tm in data set [2] amounted to 54.8 °C.
